Test results: paper PMC11451551 (Science Advances, 2024)

Tests used:
H1650 tumors = test: H1650 xenograft efficacy in SCID/bg mice; format: in vivo, mouse
Method in brief: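 H1650 or PC-9 NSCLC cells (RPMI 1640, 10% heat-inactivated FBS, ≤5 passages, mycoplasma-free) were injected subcutaneously at 5×10^6 cells into the right flank of 8-week-old female SCID/bg mice (~22 g). Docetaxel was given 7.5 mg/kg iv QDx1 and conjugates intraperitoneally. In the single-dose study (H1650 only), tumours were ~200 mm³ and treatment began on day 9, QDx1. In the other study, treatment began on day 10, Q7D×2. Volumes are means of eight tumours.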

anesthetized beagle dogs = test: in vivo; format: in vivo, dog; settings: for effect on cardiovascular parameters / effect on platelets: iv bolus
in vivo = format: in vivo, dog; settings: male, beagle, dog, in vivo, 0.3 mg/kg
[1] = system: digitonin-permeabilized Molt-4 cells; test: Permeabilized cell JC-1 assay; format: cell-based, human
Method in brief: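 Molt-4 cells were washed into DTEB buffer (trehalose, KCl, EDTA/EGTA, 0.1% BSA, succinate, 10 mM Hepes-KOH pH 7.5) containing 2 μM JC-1, 0.01% digitonin, 10 mM β-mercaptoethanol and oligomycin (20 μg/ml). After 10 min at room temperature they were diluted with an equal volume of buffer and test compound was added. DMSO was the negative control; FCCP 10 μM final defined 100% depolarization. Fluorescence at 590 nm was read every 10 min, 37°C, 1–3 h. EC50 from % depolarization.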

[2] = system: circulating platelets in SCID/bg mice; test: Assessment of platelet levels in mice; format: in vivo, mouse; settings: single dose: 9 0.1 mg/kg iv, 10 0.6 mg/kg iv, navitoclax 50 mg/kg oral
Method in brief: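 Female SCID/bg mice were randomised (15 per group) and given one dose of vehicle or test compound, intravenously or by oral gavage. At 6, 72 and 168 h, five mice per group were bled from the retro-orbital plexus under sevoflurane into heparinised vials and then euthanised without recovery. Platelets were counted on an automated haematology analyser; results are group means with SEM.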

Molt-4 cells = test: Cell viability assay; format: cell-based, human
Method in brief: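 Molt-4 or RS4;11 leukaemia cells were plated at 50,000 per well in medium with 10% human serum. They were exposed 48 h to a threefold dilution series of test compound, 5 to 0.020 μM, each concentration in duplicate on at least three occasions. Viable cells were read by CellTiter-Glo luminescence, and EC50 was taken from a sigmoidal fit.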

Compound	Permeabilized Molt-4 EC50 [1]	effect on cardiovascular parameters (anesthetized beagle dogs)	effect on platelets (anesthetized beagle dogs)	effect on platelets at 6 hours [2]	other results
CC(=O)O[C@@]12CO[C@@H]1C[C@H](O)[C@@]1(C)C(=O)[C@H](O)C3=C(C)[C@@H](OC(=O)[C@H](O)[C@@H](NC(=O)OC(C)(C)C)c4ccccc4)C[C@@](O)([C@@H](OC(=O)c4ccccc4)[C@H]21)C3(C)C [docetaxel]					tumor growth inhibition (TGI) (H1650 tumors; 7.5 mg/kg iv QDx1, alone (single-dose ADC study)): 81%; time by which all tumors were relapsed (H1650 tumors; single agent): ≤ 46 days
Cc1c(-c2ccc(N3CCc4cccc(C(=O)Nc5nc6ccccc6s5)c4C3)nc2C(=O)O)cnn1CC12CC3(C)CC(C)(C1)CC(OCCNCC[C@H](O)CO)(C3)C2 [compound 11]					effect on cardiovascular function (anesthetized beagle dogs; 0.3 mg/kg per minute): cardiovascular collapse in both animals; effect on cardiovascular function (anesthetized beagle dogs; 0.01 and 0.1 mg/kg per minute): no impact on blood pressure or other indices of cardiovascular function; plasma concentration without impact on cardiovascular function (anesthetized beagle dogs; infusion 0.01 and 0.1 mg/kg per minute): ≤ 447 ng/mL; estimated cardiovascular TI (dog tolerated plasma level vs free 11 in monkeys) (anesthetized beagle dogs; male, beagle, dog, in vivo): > 65 fold; Cmax (in vivo): 1020 ng/mL
Cc1c(-c2ccc(N3CCc4cccc(C(=O)Nc5nc6ccccc6s5)c4C3)nc2C(=O)O)cnn1CC12CC3(C)CC(C)(C1)CC(OCCNCCS(=O)(=O)O)(C3)C2 [compound 10]	subnanomolar	only minimal to moderate effects on cardiovascular parameters	no decrease in platelets	no significant reduction of platelet number	loss of Molt-4 activity relative to 9 (Molt-4 cells): over 30 fold
CC1(C)CCC(c2ccc(Cl)cc2)=C(CN2CCN(c3ccc(C(=O)NS(=O)(=O)c4ccc(N[C@H](CCN5CCOCC5)CSc5ccccc5)c(S(=O)(=O)C(F)(F)F)c4)cc3)CC2)C1 [navitoclax, reference compound]				severe thrombocytopenia	
CNCCOC12CC3(C)CC(C)(CC(Cn4ncc(-c5ccc(N6CCc7cccc(C(=O)Nc8nc9ccccc9s8)c7C6)nc5C(=O)O)c4C)(C3)C1)C2 [compound 9]	subnanomolar	marked changes in cardiovascular parameters	expected thrombocytopenia	severe thrombocytopenia	EC50 (Molt-4 cells; read-out: Molt-4 cell EC50, 10% human serum, 48 h): 8 nM
